{"data": "Measurements collected from several papers", "organism": "Staphylococcus aureus", "observed": "microbial growth", "note": "Compare with care: the assays were run in different laboratories."}
{"Compound": "Cn1cc(C2=C(c3cn(C4CCN(Cc5ccccn5)CC4)c4ccccc34)C(=O)NC2=O)c2ccccc21", "test system": "NCTC8325", "MIC": "> 30 µM"}
{"Compound": "CC1(C)CC[C@]2(C(=O)O)CC[C@]3(C)C(=CC[C@@H]4[C@@]5(C)CC[C@H](O)C(C)(C)[C@@H]5CC[C@]43C)[C@@H]2C1", "test system": "ATCC25923", "MIC": "32 µg/mL"}
{"Compound": "CCCCCCC#Cc1cncc(-c2nnc(Sc3ccc([N+](=O)[O-])cc3[N+](=O)[O-])n2C)c1", "test system": "MRSA", "setting": "drug-resistant strain", "MIC": "≥ 20 µg/mL"}
{"Compound": "CN(C)c1ccc(-c2nc3ccccc3[nH]2)cc1", "test": "broth dilution", "test system": "ATCC43300 MRSA", "setting": "drug-resistant strain", "MIC": "128 µg/mL"}
{"Compound": "CO[C@H]1[C@H](O[C@H]([C@H]2O[C@@H](n3ccc(=O)[nH]c3=O)[C@H](O)[C@@H]2O)[C@H](NCCCNC(=O)[C@@H](NC(=O)[C@@H](NC(=O)N[C@H](C(=O)O)C(C)C)[C@@H]2CCN=C(N)N2)[C@@H](OC(=O)CCCCCCC(C)C)C(C)C)C(=O)O)O[C@H](CN)[C@H]1O", "test system": "NEWMAN", "MIC": "> 32 µg/mL"}
{"Compound": "Oc1ccc(Br)cc1-c1nc2ccccc2[nH]1", "test": "broth dilution", "test system": "ATCC43300 MRSA", "setting": "drug-resistant strain", "MIC": "128 µg/mL"}
{"Compound": "CN[C@H](CC(C)C)C(=O)N[C@H]1C(=O)N[C@@H](CC(N)=O)C(=O)N[C@H]2C(=O)N[C@H]3C(=O)N[C@H](C(=O)N[C@H](C(=O)O)c4cc(O)cc(O)c4-c4cc3ccc4O)[C@H](O)c3ccc(c(Cl)c3)Oc3cc2cc(c3O[C@@H]2O[C@H](CO)[C@@H](O)[C@H](O)[C@H]2O[C@H]2C[C@](C)(N)[C@H](O)[C@H](C)O2)Oc2ccc(cc2Cl)[C@H]1O", "test system": "MRSA", "MIC": "8 µg/mL"}
{"Compound": "COC(=O)c1cc(-c2cccc(NC(=O)Nc3ccccc3F)c2)on1", "test": "broth dilution", "test system": "ATCC29213", "MIC": "> 64 µg/mL"}
{"Compound": "COc1cccc(OC)c1C(=O)N[C@@H]1C(=O)N2[C@@H]1SC(C)(C)[C@@H]2C(=O)O", "test system": "ATCCBAA1717", "setting": "drug-resistant strain, clinical isolate", "MIC": "> 64 µg/mL"}
{"Compound": "Cc1ccc2nc(-c3ccc4c(c3)OCO4)[nH]c2c1", "test": "broth dilution", "test system": "ATCC43300 MRSA", "setting": "drug-resistant strain", "MIC": "512 µg/mL"}
{"Compound": "CCCCCCNC(=S)Nc1cccc(-c2cc(C(=O)OC)no2)c1", "test": "broth dilution", "test system": "ATCC29213", "MIC": "> 64 µg/mL"}
{"Compound": "CN[C@H](CC(C)C)C(=O)N[C@H]1C(=O)N[C@@H](CC(N)=O)C(=O)N[C@H]2C(=O)N[C@H]3C(=O)N[C@H](C(=O)N[C@H](C(=O)O)c4cc(O)cc(O)c4-c4cc3ccc4O)[C@H](O)c3ccc(c(Cl)c3)Oc3cc2cc(c3O[C@@H]2O[C@H](CO)[C@@H](O)[C@H](O)[C@H]2O[C@H]2C[C@](C)(N)[C@H](O)[C@H](C)O2)Oc2ccc(cc2Cl)[C@H]1O", "test system": "ATCC700699", "setting": "drug-resistant strain", "MIC": "0.39 µg/mL"}
{"Compound": "CCCCCCCCCCCCCCCC(=O)NS(=O)(=O)Oc1ccc(OC)cc1", "test system": "ATCC33591 MRSA", "setting": "drug-resistant strain", "MIC": "> 200 µg/mL"}
{"Compound": "COC(=O)c1cc(-c2cccc(NC(=O)Nc3ccc(Cl)cc3)c2)on1", "test": "broth dilution", "test system": "ATCC29213", "MIC": "> 64 µg/mL"}
{"Compound": "COc1cccc(-c2nc3ccc(C)cc3[nH]2)c1", "test": "broth dilution", "test system": "ATCC43300 MRSA", "setting": "drug-resistant strain", "MIC": "256 µg/mL"}
{"Compound": "Cc1ccc2[nH]c3c(c2c1)CCCC3NCCc1ccc(Br)cc1 (centres unmarked)", "test": "broth dilution", "test system": "ATCC29213", "MIC": "4 µg/mL"}
{"Compound": "Cc1ccc2nc(-c3ccc(N(C)C)cc3)[nH]c2c1", "test": "broth dilution", "test system": "ATCC43300 MRSA", "setting": "drug-resistant strain", "MIC": "128 µg/mL"}
{"Compound": "CCCCCC/C=C\\CCCCCCCCCC(=O)NP(=O)(O)O", "test system": "ATCC33591 MRSA", "setting": "drug-resistant strain", "MIC": "200 µg/mL"}
{"Compound": "Cc1ccc2nc(-c3ccc([N+](=O)[O-])cc3)n(Cc3ccc(Cl)cc3)c2c1", "test": "broth dilution", "test system": "ATCC43300 MRSA", "setting": "drug-resistant strain", "MIC": "8 µg/mL"}
{"Compound": "CNC(C)[C@@H]1CC[C@@H](N)[C@@H](O[C@H]2[C@H](O)[C@@H](O[C@H]3OC[C@](C)(O)[C@H](NC)[C@H]3O)[C@H](N)C[C@@H]2N)O1 (some centres unmarked)", "test system": "NCTC8325", "MIC": "0.5 to 1 µM"}
